Values after ≈ are worked out from the molar mass of the structure shown. Active and inactive are the calls of the source. The rule behind the calls is not given here.
What was measured:
[1] = test system: Staphylococcus aureus; assay: Antibacterial activity against methicillin-sensitive Staphylococcus aureus after 18 to 20 hrs by microbroth dilution method; type: functional
[2] = test system: Enterococcus faecalis; assay: Antibacterial activity against Enterococcus faecalis after 18 to 20 hrs by microbroth dilution method; type: functional
[3] = test system: Escherichia coli; assay: Antibacterial activity against Escherichia coli after 18 to 20 hrs by microbroth dilution method; type: functional
[4] = test system: Staphylococcus aureus; assay: Antibacterial activity against methicillin-resistant Staphylococcus aureus after 18 to 20 hrs by microbroth dilution method; type: functional
[5] = test system: Staphylococcus aureus; assay: Induction of intracellular thiol depletion in Staphylococcus aureus after 60 mins by monobromobimane-based fluorescence assay relative to control
[6] = test system: Staphylococcus aureus; assay: Antibacterial activity against patient-derived methicillin-resistant Staphylococcus aureus 7419 after 18 to 20 hrs by microbroth dilution method; type: functional
Summary of the method: (§1)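 Patient-derived MRSA clinical isolates from the Department of Microbiology, Nizam's Institute of Medical Sciences, Hyderabad. MIC determined by broth dilution.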

[7] = test system: Staphylococcus aureus; assay: Antibacterial activity against patient-derived methicillin-resistant Staphylococcus aureus B19506 after 18 to 20 hrs by microbroth dilution method; type: functional; summary of the method: as §1
[8] = test system: Staphylococcus aureus; assay: Antibacterial activity against patient-derived methicillin-resistant Staphylococcus aureus 7425 after 18 to 20 hrs by microbroth dilution method; type: functional; summary of the method: as §1
[9] = test system: Staphylococcus aureus; assay: Antibacterial activity against patient-derived methicillin-resistant Staphylococcus aureus 7386 after 18 to 20 hrs by microbroth dilution method; type: functional; summary of the method: as §1
[10] = test system: Staphylococcus aureus; assay: Antibacterial activity against patient-derived methicillin-resistant Staphylococcus aureus K1 after 18 to 20 hrs by microbroth dilution method; type: functional; summary of the method: as §1
[11] = test system: Staphylococcus aureus; assay: Induction of intracellular thiol depletion in Staphylococcus aureus after 60 mins by monobromobimane-based fluorescence assay relative to control; type: functional, organism-based
[12] = test system: Staphylococcus aureus; assay: Induction of intracellular oxidative species generation in methicillin-sensitive Staphylococcus aureus 29213 at 0.5 to 8 ug/ml after 1 hr by DCFH2-DA dye-based fluorescence assay; type: functional, organism-based
Summary of the method: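 Intracellular oxidative species in S. aureus are read as fluorescence of 2,7-dichlorodihydrofluorescein-diacetate (DCFH2-DA) after exposure to compound.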

[13] = Cytotoxicity against human A549 cells after 72 hrs by MTT assay; type: cell-based
[14] = Selectivity index, ratio of GI50 for human A549 cells to MIC for Staphylococcus aureus
Summary of the method: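 Selectivity index calculated as GI50 in A549 lung carcinoma cells divided by MIC.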

| SMILES | MIC [1] | MIC [2] | MIC [3] | MIC [4] | further results |
| --- | --- | --- | --- | --- | --- |
| COc1ccc(NS(=O)(=O)c2ccc([N+](=O)[O-])cc2[N+](=O)[O-])cc1 | > 16 µg/mL |  |  |  |  |
| COc1ccccc1N(CCCN(Cc1ccccc1)S(=O)(=O)c1ccc([N+](=O)[O-])cc1[N+](=O)[O-])S(=O)(=O)c1ccc([N+](=O)[O-])cc1[N+](=O)[O-] | > 32 µg/mL |  |  |  |  |
| C#CCN(c1ccccc1OC)S(=O)(=O)c1ccc([N+](=O)[O-])cc1[N+](=O)[O-] | 4 µg/mL (≈ 10.2 µM) | 8 µg/mL (≈ 20.4 µM) | > 32 µg/mL | 8 µg/mL (≈ 20.4 µM) |  |
| COc1ccccc1CN(CCCN(Cc1ccccc1)S(=O)(=O)c1ccc([N+](=O)[O-])cc1[N+](=O)[O-])S(=O)(=O)c1ccc([N+](=O)[O-])cc1[N+](=O)[O-] | > 32 µg/mL | > 32 µg/mL | > 32 µg/mL |  |  |
| N#Cc1ccc(NS(=O)(=O)c2ccc([N+](=O)[O-])cc2[N+](=O)[O-])cc1 | > 16 µg/mL |  |  |  |  |
| O=[N+]([O-])c1ccc(S(=O)(=O)Nc2ccc(F)cc2)c([N+](=O)[O-])c1 | 16 µg/mL (≈ 46.9 µM) |  |  |  |  |
| CCCN(c1ccccc1OC)S(=O)(=O)c1ccc([N+](=O)[O-])cc1[N+](=O)[O-] | > 32 µg/mL | > 32 µg/mL | > 32 µg/mL |  |  |
| CN(Cc1ccccc1)S(=O)(=O)c1ccc([N+](=O)[O-])cc1[N+](=O)[O-] | 8 µg/mL (≈ 22.8 µM) |  |  |  |  |
| O=[N+]([O-])c1ccc(S(=O)(=O)Nc2ccccc2)c([N+](=O)[O-])c1 | 8 µg/mL (≈ 24.7 µM) |  |  |  |  |
| C#CCN(CC)S(=O)(=O)c1ccc([N+](=O)[O-])cc1[N+](=O)[O-] | 16 µg/mL (≈ 51.1 µM) | > 32 µg/mL | > 32 µg/mL | 16 µg/mL (≈ 51.1 µM) | Activity [5]: inactive |
| COc1ccccc1NS(=O)(=O)c1ccc([N+](=O)[O-])cc1[N+](=O)[O-] | 8 µg/mL (≈ 22.6 µM) | 16 µg/mL (≈ 45.3 µM) | > 32 µg/mL | 8 µg/mL (≈ 22.6 µM) |  |
| CCCCN(c1ccccc1OC)S(=O)(=O)c1ccc([N+](=O)[O-])cc1[N+](=O)[O-] | > 32 µg/mL | > 32 µg/mL | > 32 µg/mL |  |  |
| COc1ccc(CNS(=O)(=O)c2ccc([N+](=O)[O-])cc2[N+](=O)[O-])cc1 | > 16 µg/mL |  |  |  |  |
| CCN(c1ccccc1OC)S(=O)(=O)c1ccc([N+](=O)[O-])cc1[N+](=O)[O-] | 8 µg/mL (≈ 21 µM) | > 32 µg/mL | > 32 µg/mL | 8 µg/mL (≈ 21 µM) |  |
| COc1ccc(N(CCCN(Cc2ccccc2)S(=O)(=O)c2ccc([N+](=O)[O-])cc2[N+](=O)[O-])S(=O)(=O)c2ccc([N+](=O)[O-])cc2[N+](=O)[O-])cc1 | > 32 µg/mL |  |  |  |  |
| O=[N+]([O-])c1ccc(S(=O)(=O)NCc2ccccc2)c([N+](=O)[O-])c1 | > 16 µg/mL |  |  |  |  |
| C#CCN(C)S(=O)(=O)c1ccc([N+](=O)[O-])cc1[N+](=O)[O-] | 8 µg/mL (≈ 26.7 µM) | > 32 µg/mL | > 32 µg/mL | 8 µg/mL (≈ 26.7 µM) |  |
| O=C(O)c1cn(C2CC2)c2cc(N3CCNCC3)c(F)cc2c1=O [CIPROFLOXACIN] |  |  | ≤ 0.00075 µg/mL | 0.25 µg/mL (≈ 0.754 µM) | MIC [6]: > 4 µg/mL; MIC [7]: 32 µg/mL (≈ 96.6 µM); MIC [8]: > 4 µg/mL; MIC [9]: > 4 µg/mL; MIC [10]: 0.5 µg/mL (≈ 1.51 µM) |
| COc1cccc(NS(=O)(=O)c2ccc([N+](=O)[O-])cc2[N+](=O)[O-])c1 | 16 µg/mL (≈ 45.3 µM) | > 32 µg/mL | > 32 µg/mL | 32 µg/mL (≈ 90.6 µM) |  |
| CC(=O)NC[C@H]1CN(c2ccc(N3CCOCC3)c(F)c2)C(=O)O1 [LINEZOLID] |  |  |  | 1 µg/mL (≈ 2.96 µM) |  |

| SMILES | MIC [1] | MIC [2] | MIC [3] | MIC [4] | further results |
| --- | --- | --- | --- | --- | --- |
| COc1ccccc1N(Cc1ccccc1)S(=O)(=O)c1ccc([N+](=O)[O-])cc1[N+](=O)[O-] | > 32 µg/mL | > 32 µg/mL | > 32 µg/mL |  |  |
| COc1cccc(N(C)S(=O)(=O)c2ccc([N+](=O)[O-])cc2[N+](=O)[O-])c1 | 8 µg/mL (≈ 21.8 µM) | 8 µg/mL (≈ 21.8 µM) | > 32 µg/mL | 4 µg/mL (≈ 10.9 µM) |  |
| O=[N+]([O-])c1ccc(S(=O)(=O)N(CCCN(c2ccccc2)S(=O)(=O)c2ccc([N+](=O)[O-])cc2[N+](=O)[O-])Cc2ccccc2)c([N+](=O)[O-])c1 | > 16 µg/mL |  |  |  |  |
| CCN1C(=O)C=CC1=O |  |  |  |  | Activity [5]: Active |
| COc1ccccc1N(C)S(=O)(=O)c1ccc([N+](=O)[O-])cc1[N+](=O)[O-] | 16 µg/mL (≈ 43.6 µM) | 16 µg/mL (≈ 43.6 µM) | > 32 µg/mL | 16 µg/mL (≈ 43.6 µM) |  |
| C#CCN(Cc1cccc(OC)c1)S(=O)(=O)c1ccc([N+](=O)[O-])cc1[N+](=O)[O-] | 16 µg/mL (≈ 39.5 µM) |  |  |  |  |
| CCN(c1cccc(OC)c1)S(=O)(=O)c1ccc([N+](=O)[O-])cc1[N+](=O)[O-] | 8 µg/mL (≈ 21 µM) | 8 µg/mL (≈ 21 µM) | > 32 µg/mL | 8 µg/mL (≈ 21 µM) |  |
| C#CCN(Cc1ccccc1)S(=O)(=O)c1ccc([N+](=O)[O-])cc1[N+](=O)[O-] | 4 µg/mL (≈ 10.7 µM) | 16 µg/mL (≈ 42.6 µM) | > 32 µg/mL | 4 µg/mL (≈ 10.7 µM) |  |
| C[C@@H](O)[C@H]1C(=O)N2C(C(=O)O)=C(S[C@@H]3CN[C@H](C(=O)N(C)C)C3)[C@H](C)[C@H]12 [MEROPENEM] |  |  |  | 16 µg/mL (≈ 41.7 µM) | MIC [6]: 16 µg/mL (≈ 41.7 µM); MIC [7]: 1 µg/mL (≈ 2.61 µM); MIC [8]: 4 µg/mL (≈ 10.4 µM); MIC [9]: > 32 µg/mL; MIC [10]: 0.5 µg/mL (≈ 1.3 µM) |
| O=[N+]([O-])c1ccc(S(=O)(=O)N(CCCO)Cc2ccccc2)c([N+](=O)[O-])c1 | 16 µg/mL (≈ 40.5 µM) | 32 µg/mL (≈ 80.9 µM) | > 32 µg/mL | 8 µg/mL (≈ 20.2 µM) |  |
| C#CCN(c1cccc(OC)c1)S(=O)(=O)c1ccc([N+](=O)[O-])cc1[N+](=O)[O-] | 4 µg/mL (≈ 10.2 µM) | 8 µg/mL (≈ 20.4 µM) | > 32 µg/mL | 4 µg/mL (≈ 10.2 µM) | Activity [11]: Dose-dependent effect; Activity [12]: Active; GI50 at 72 h [13]: 27 µM; Selectivity Index [14]: 5.2; MIC [6]: 4 µg/mL (≈ 10.2 µM); MIC [7]: 2 µg/mL (≈ 5.11 µM); MIC [8]: 2 µg/mL (≈ 5.11 µM); MIC [9]: 2 µg/mL (≈ 5.11 µM); MIC [10]: 4 µg/mL (≈ 10.2 µM) |
| O=[N+]([O-])c1ccc(S(=O)(=O)N(CCCN(Cc2ccccc2)S(=O)(=O)c2ccc([N+](=O)[O-])cc2[N+](=O)[O-])Cc2ccccc2)c([N+](=O)[O-])c1 | > 16 µg/mL |  |  |  |  |
| COc1ccc(CN(CCCN(Cc2ccccc2)S(=O)(=O)c2ccc([N+](=O)[O-])cc2[N+](=O)[O-])S(=O)(=O)c2ccc([N+](=O)[O-])cc2[N+](=O)[O-])c(OC)c1 | > 16 µg/mL | > 32 µg/mL | > 32 µg/mL | > 32 µg/mL | Activity [5]: inactive |
| C=CCN(c1cccc(OC)c1)S(=O)(=O)c1ccc([N+](=O)[O-])cc1[N+](=O)[O-] | 8 µg/mL (≈ 20.3 µM) | 16 µg/mL (≈ 40.7 µM) | > 32 µg/mL | 8 µg/mL (≈ 20.3 µM) |  |
| COc1cccc(N(CCCN(Cc2ccccc2)S(=O)(=O)c2ccc([N+](=O)[O-])cc2[N+](=O)[O-])S(=O)(=O)c2ccc([N+](=O)[O-])cc2[N+](=O)[O-])c1 | > 32 µg/mL |  |  |  |  |
| C#CCN(Cc1ccc(OC)cc1)S(=O)(=O)c1ccc([N+](=O)[O-])cc1[N+](=O)[O-] | 8 µg/mL (≈ 19.7 µM) | 16 µg/mL (≈ 39.5 µM) | > 32 µg/mL | 8 µg/mL (≈ 19.7 µM) |  |
| COc1ccc(CN(CCCN(Cc2ccccc2)S(=O)(=O)c2ccc([N+](=O)[O-])cc2[N+](=O)[O-])S(=O)(=O)c2ccc([N+](=O)[O-])cc2[N+](=O)[O-])cc1 | > 32 µg/mL | > 32 µg/mL | > 32 µg/mL |  |  |
| O=[N+]([O-])c1ccc(S(=O)(=O)N(CCCN(c2ccccc2F)S(=O)(=O)c2ccc([N+](=O)[O-])cc2[N+](=O)[O-])Cc2ccccc2)c([N+](=O)[O-])c1 | > 32 µg/mL |  |  |  |  |
| C=CCN(c1ccccc1OC)S(=O)(=O)c1ccc([N+](=O)[O-])cc1[N+](=O)[O-] | 8 µg/mL (≈ 20.3 µM) | > 32 µg/mL | > 32 µg/mL | 4 µg/mL (≈ 10.2 µM) |  |
| NC[C@H]1O[C@H](O[C@H]2[C@H](O)[C@@H](O[C@H]3O[C@H](CO)[C@@H](O)[C@H](N)[C@H]3O)[C@H](N)C[C@@H]2N)[C@H](N)C[C@@H]1O [TOBRAMYCIN] |  |  |  | > 32 µg/mL | MIC [6]: > 32 µg/mL; MIC [7]: > 32 µg/mL; MIC [8]: 1 µg/mL (≈ 2.14 µM); MIC [9]: > 32 µg/mL; MIC [10]: 8 µg/mL (≈ 17.1 µM) |

Source: ChEMBL document CHEMBL3588802, “Thiol activated prodrugs of sulfur dioxide (SO2) as MRSA inhibitors” (Bioorg Med Chem Lett, 2015)
